ChEMBL document CHEMBL4376814, “Novel cyclin-dependent kinase 9 (CDK9) inhibitor with suppression of cancer stemness activity against non-small-cell lung cancer” (Eur J Med Chem, 2019)
pIC50: −log10 of the molar value.

Columns and labels:
[1] = tested on: RAC-beta serine/threonine-protein kinase (Homo sapiens), P31751 [S474D]; test: Inhibition of recombinant human pkb-beta S474D mutant (120 to end residues) at 1 uM using GRPRTSSFAEGKK as substrate measured after 40 mins in presence of [gamma33P]ATP by scintillation counting method relative to control
[2] = biological target: Protein kinase C delta type (Homo sapiens) (UniProt Q05655); test: Inhibition of recombinant human PKCdelta (2 to end residues) at 1 uM using ERMRPRKRQGSVRRR as substrate measured after 40 mins in presence of [gamma33P]ATP by scintillation counting method relative to control
[3] = biological target: Cyclin-dependent kinase 1/cyclin B1 (Homo sapiens) (UniProt P06493+P14635); test: Inhibition of recombinant full-length human CDK1/cyclinB at 1 uM using Histone H1 as substrate measured after 40 mins in presence of [gamma33P]ATP by scintillation counting method relative to control; format: protein-complex assay
[4] = biological target: CDK3/Cyclin E (Homo sapiens) (UniProt P24864+Q00526); test: Inhibition of recombinant full-length human CDK3/cyclinE at 1 uM using Histone H1 as substrate measured after 40 mins in presence of [gamma33P]ATP by scintillation counting method relative to control; format: protein-complex assay
[5] = tested on: Casein kinase I isoform gamma-3 (Homo sapiens), Q9Y6M4 [UNDEFINED MUTATION]; test: Inhibition of recombinant human CK1gamma3 K91E/R174G/E302D mutant (1 to 330 residues) at 1 uM using KRRRALS(p)VASLPGL as substrate measured after 40 mins in presence of [gamma33P]ATP by scintillation counting method relative to control
Procedure, shortened: (§1)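 Single-point inhibition at 1 µM was measured in the Eurofins KinaseProfiler panel. Values are the mean of two independent experiments.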

[6] = biological target: Serine/threonine-protein kinase BRSK1 (Homo sapiens) (UniProt Q8TDC3); test: Inhibition of recombinant human BrSK1 (2 to end residues) at 1 uM using KKKVSRSGLYRSPSMPENLNRPR as substrate measured after 40 mins in presence of [gamma33P]ATP by scintillation counting method relative to control
[7] = biological target: Activated CDC42 kinase 1 (Homo sapiens) (UniProt Q07912); test: Inhibition of recombinant human ACK1 (1 to 389 residues) at 1 uM using EFPIYDFLPAKKK as substrate measured after 40 mins in presence of [gamma33P]ATP by scintillation counting method relative to control
[8] = biological target: Serine/threonine-protein kinase Nek1 (Homo sapiens) (UniProt Q96PY6); test: Inhibition of recombinant human NEK1 (1 to 505 residues) at 1 uM using RLGRDKYKTLRQIRQ as substrate measured after 40 mins in presence of [gamma33P]ATP by scintillation counting method relative to control
[9] = biological target: Ephrin type-A receptor 1 (Homo sapiens) (UniProt P21709); test: Inhibition of recombinant human EphA1 (568 to end residues) at 1 uM using KKKSPGEYVNIEF as substrate measured after 40 mins in presence of [gamma33P]ATP by scintillation counting method relative to control
[10] = biological target: G protein-coupled receptor kinase 5 (Homo sapiens) (UniProt P34947); test: Inhibition of recombinant full-length human GRK5 at 1 uM using casein as substrate measured after 40 mins in presence of [gamma33P]ATP by scintillation counting method relative to control
[11] = biological target: Cyclin-dependent kinase 2/cyclin E1 (Homo sapiens) (UniProt P24864+P24941); test: Inhibition of recombinant full-length human CDK2/cyclinE at 1 uM using Histone H1 as substrate measured after 40 mins in presence of [gamma33P]ATP by scintillation counting method relative to control; format: protein-complex assay
[12] = biological target: Casein kinase I isoform delta (Homo sapiens) (UniProt P48730); test: Inhibition of recombinant human CK1delta (1 to 294 residues) at 1 uM using KRRRALS(p)VASLPGL as substrate measured after 40 mins in presence of [gamma33P]ATP by scintillation counting method relative to control
[13] = biological target: CDK4/Cyclin D3 (Homo sapiens, UniProt P11802); test: Inhibition of recombinant full-length human CDK4/cyclinD3 using Rb fragment as substrate measured after 40 mins in presence of [gamma33P]ATP by scintillation counting method; format: protein-complex assay
[14] = tested on: Serine/threonine-protein kinase N1 (Homo sapiens), Q16512 [V901I]; test: Inhibition of human PRK1 V901I mutant (498 to end residues) at 1 uM using KKLNRTLSFAEPG as substrate measured after 40 mins in presence of [gamma33P]ATP by scintillation counting method relative to control
Procedure, shortened: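 Percent inhibition of kinase activity at a single compound concentration, measured by the outsourced Eurofins KinaseProfiler panel. Values are the mean of two independent experiments.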

[15] = biological target: Ephrin type-B receptor 4 (Homo sapiens) (UniProt P54760); test: Inhibition of recombinant human EphB4 (561 to end residues) at 1 uM using poly(Glu, Tyr) 4:1 as substrate measured after 40 mins in presence of [gamma33P]ATP by scintillation counting method relative to control
[16] = tested on: MCF7; test: Antiproliferative activity against human MCF7 cells assessed as inhibition of cell viability after 72 hrs by CCK-8 assay; format: functional, cell-based; conditions: MCF7, 72 h
Procedure, shortened: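 Cells kept at 37 °C, 5% CO2 in DMEM or RPMI-1640 with 10% FBS and 1% penicillin/streptomycin, then seeded at 3000 cells/well (adherent) or 10,000 cells/well (suspension). Exposed to a range of concentrations for 72 h. CCK-8 added for 1-4 h before reading A450. […] Three independent experiments.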

[17] = biological target: Serine/threonine-protein kinase PRP4 homolog (Homo sapiens) (UniProt Q13523); test: Inhibition of human PRP4 (663 to end residues) at 1 uM using casein as substrate measured after 120 mins in presence of [gamma33P]ATP by scintillation counting method relative to control; procedure, shortened: as §1
[18] = tested on: RAF proto-oncogene serine/threonine-protein kinase (Homo sapiens), P04049 [Y340D,Y341D]; test: Inhibition of recombinant human c-RAF Y340D/Y341D double mutant ([…]) at 1 uM using inactive MEK1 as substrate measured after 40 mins in presence of [gamma33P]ATP by scintillation counting method relative to control
[19] = tested on: A549; test: Induction of apoptosis in human A549 cells assessed as viable cells at 0.5 uM after 48 hrs by AnnexinV-FITC/PI staining-based flow cytometric analysis (reference value: 88.8%); format: functional; conditions: A549, 48 h, read-out: Activity
[20] = biological target: Serine/threonine-protein kinase PAK 1 (Homo sapiens) (UniProt Q13153); test: Inhibition of recombinant human PAK1 (150 to end residues) at 1 uM using RRRLSFAEPG as substrate measured after 40 mins in presence of [gamma33P]ATP by scintillation counting method relative to control
[21] = biological target: Testis-specific serine/threonine-protein kinase 1 (Homo sapiens) (UniProt Q9BXA7); test: Inhibition of recombinant full-length human TSSK1 at 1 uM using KKKVSRSGLYRSPSMPENLNRPR as substrate measured after 40 mins in presence of [gamma33P]ATP by scintillation counting method relative to control

G protein-coupled receptor kinase 5 (Homo sapiens), sequence (P34947 whole entry, looked up): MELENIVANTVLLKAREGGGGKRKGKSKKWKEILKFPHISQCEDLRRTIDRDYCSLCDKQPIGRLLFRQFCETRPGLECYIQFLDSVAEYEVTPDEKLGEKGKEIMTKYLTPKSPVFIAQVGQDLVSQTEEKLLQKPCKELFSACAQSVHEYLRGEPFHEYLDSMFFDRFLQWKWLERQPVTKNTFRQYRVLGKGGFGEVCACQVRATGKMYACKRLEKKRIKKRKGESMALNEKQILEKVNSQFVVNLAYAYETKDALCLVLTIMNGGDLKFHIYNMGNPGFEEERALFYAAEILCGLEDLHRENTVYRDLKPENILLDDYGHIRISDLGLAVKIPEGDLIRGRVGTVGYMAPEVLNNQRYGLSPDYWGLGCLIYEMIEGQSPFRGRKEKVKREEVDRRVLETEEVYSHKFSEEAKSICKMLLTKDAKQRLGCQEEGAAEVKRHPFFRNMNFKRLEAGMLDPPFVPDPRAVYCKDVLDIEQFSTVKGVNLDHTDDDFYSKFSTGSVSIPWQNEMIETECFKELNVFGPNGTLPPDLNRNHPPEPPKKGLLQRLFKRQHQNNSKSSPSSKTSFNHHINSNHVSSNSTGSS
Protein kinase C delta type (Homo sapiens), sequence (Q05655 whole entry, looked up): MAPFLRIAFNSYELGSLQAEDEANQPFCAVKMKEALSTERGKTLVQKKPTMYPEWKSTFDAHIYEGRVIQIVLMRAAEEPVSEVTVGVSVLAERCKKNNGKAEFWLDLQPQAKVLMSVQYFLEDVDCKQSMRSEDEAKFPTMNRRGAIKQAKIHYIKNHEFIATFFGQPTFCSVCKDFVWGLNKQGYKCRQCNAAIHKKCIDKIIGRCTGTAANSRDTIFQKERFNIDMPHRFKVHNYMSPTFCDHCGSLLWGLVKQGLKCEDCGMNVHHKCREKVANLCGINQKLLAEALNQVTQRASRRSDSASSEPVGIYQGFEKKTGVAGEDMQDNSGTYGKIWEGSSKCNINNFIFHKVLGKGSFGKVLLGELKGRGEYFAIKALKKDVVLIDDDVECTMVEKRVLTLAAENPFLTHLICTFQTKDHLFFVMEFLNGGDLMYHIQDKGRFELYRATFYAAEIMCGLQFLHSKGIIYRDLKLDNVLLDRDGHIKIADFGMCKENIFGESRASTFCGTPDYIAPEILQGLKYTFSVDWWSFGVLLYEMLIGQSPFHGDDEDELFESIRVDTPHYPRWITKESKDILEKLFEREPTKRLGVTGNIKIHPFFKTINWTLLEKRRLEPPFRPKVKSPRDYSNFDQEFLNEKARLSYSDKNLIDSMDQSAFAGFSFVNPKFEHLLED
CDK3/Cyclin E (Homo sapiens), sequence (P24864 whole entry, looked up, the tested form may be a part, canonical isoform): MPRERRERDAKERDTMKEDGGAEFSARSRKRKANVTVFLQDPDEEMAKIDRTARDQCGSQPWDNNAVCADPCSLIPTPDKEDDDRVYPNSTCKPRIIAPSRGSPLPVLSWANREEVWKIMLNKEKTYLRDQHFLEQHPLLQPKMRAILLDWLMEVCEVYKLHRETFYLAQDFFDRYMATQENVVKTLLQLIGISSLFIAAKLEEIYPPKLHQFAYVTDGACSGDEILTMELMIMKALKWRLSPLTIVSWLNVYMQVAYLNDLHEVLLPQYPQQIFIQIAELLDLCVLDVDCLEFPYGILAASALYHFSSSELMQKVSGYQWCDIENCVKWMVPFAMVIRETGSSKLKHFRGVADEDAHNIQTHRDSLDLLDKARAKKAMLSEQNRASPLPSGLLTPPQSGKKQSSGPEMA
CDK3/Cyclin E (Homo sapiens), sequence (Q00526 whole entry, looked up, the tested form may be a part, canonical isoform): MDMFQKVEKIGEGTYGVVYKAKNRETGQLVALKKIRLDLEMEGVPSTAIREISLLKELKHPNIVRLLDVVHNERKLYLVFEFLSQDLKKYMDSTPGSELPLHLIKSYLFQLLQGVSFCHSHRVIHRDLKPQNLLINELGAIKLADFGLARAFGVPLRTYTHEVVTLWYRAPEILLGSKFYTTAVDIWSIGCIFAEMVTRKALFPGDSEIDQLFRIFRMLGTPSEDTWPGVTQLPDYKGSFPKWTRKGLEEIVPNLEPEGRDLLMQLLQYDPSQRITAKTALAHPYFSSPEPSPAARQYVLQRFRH
Serine/threonine-protein kinase BRSK1 (Homo sapiens), sequence (Q8TDC3 whole entry, the tested form may be a part): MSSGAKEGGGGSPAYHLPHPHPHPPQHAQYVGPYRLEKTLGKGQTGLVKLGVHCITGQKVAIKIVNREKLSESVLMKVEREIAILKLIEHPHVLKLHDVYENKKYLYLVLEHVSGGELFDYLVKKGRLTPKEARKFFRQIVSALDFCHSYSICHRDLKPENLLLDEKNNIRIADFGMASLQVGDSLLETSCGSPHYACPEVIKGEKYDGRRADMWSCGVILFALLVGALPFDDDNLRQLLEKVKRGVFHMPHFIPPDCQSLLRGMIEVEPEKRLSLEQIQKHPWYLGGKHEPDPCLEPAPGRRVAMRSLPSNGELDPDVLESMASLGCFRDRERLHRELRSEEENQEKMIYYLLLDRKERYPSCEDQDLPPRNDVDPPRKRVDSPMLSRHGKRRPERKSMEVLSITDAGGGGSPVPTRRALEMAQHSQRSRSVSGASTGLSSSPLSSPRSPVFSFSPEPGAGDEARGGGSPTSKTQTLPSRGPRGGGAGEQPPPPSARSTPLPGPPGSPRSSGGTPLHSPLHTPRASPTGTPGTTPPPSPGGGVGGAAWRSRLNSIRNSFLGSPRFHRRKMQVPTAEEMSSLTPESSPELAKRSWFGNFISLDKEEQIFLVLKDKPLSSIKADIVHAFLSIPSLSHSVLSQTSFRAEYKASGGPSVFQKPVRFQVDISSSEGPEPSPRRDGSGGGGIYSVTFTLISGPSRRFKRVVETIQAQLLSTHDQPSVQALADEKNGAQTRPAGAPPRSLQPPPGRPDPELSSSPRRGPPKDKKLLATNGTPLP
Serine/threonine-protein kinase PAK 1 (Homo sapiens), sequence (Q13153 whole entry): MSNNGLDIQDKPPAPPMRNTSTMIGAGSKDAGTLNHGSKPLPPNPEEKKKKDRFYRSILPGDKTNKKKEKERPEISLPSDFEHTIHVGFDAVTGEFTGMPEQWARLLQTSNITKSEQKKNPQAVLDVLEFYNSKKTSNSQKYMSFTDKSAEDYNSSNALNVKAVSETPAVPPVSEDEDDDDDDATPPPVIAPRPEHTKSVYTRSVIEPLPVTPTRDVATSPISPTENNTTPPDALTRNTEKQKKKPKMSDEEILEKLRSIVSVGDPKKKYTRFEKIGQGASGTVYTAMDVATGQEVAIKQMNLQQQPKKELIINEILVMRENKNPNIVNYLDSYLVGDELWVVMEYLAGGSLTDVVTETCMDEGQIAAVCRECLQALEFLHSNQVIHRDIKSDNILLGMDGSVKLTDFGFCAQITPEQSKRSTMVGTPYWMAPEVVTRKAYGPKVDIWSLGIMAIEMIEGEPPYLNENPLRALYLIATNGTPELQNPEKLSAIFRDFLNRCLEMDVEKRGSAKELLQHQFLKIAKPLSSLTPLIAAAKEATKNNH
Serine/threonine-protein kinase PRP4 homolog (Homo sapiens), sequence (Q13523 whole entry): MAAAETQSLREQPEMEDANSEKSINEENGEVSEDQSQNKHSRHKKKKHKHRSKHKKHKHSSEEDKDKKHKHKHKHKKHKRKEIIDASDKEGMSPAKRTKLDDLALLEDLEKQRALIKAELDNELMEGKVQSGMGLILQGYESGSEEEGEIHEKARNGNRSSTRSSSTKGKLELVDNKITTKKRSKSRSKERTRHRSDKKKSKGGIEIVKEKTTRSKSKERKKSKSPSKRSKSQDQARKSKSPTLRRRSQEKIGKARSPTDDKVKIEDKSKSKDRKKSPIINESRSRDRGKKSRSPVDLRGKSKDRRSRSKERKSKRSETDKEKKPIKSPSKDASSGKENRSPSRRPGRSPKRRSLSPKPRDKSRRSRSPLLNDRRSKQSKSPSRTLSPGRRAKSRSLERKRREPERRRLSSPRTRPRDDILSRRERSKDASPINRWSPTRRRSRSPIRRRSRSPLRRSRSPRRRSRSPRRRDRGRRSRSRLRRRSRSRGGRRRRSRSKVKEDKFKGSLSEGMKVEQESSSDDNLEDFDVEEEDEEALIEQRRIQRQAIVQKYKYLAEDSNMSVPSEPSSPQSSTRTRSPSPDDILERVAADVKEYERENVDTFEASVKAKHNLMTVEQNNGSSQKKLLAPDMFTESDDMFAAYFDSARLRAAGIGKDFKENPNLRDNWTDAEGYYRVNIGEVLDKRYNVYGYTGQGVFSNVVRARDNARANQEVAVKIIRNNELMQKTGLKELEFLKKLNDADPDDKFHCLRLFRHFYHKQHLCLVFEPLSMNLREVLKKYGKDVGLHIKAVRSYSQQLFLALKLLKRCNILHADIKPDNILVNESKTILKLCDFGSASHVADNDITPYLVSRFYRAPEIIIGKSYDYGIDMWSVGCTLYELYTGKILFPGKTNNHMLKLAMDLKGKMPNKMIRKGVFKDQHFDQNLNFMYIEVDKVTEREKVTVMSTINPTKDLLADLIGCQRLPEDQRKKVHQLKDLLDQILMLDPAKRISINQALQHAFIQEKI
RAC-beta serine/threonine-protein kinase (Homo sapiens), P31751 [S474D], sequence (P31751 whole entry S474D): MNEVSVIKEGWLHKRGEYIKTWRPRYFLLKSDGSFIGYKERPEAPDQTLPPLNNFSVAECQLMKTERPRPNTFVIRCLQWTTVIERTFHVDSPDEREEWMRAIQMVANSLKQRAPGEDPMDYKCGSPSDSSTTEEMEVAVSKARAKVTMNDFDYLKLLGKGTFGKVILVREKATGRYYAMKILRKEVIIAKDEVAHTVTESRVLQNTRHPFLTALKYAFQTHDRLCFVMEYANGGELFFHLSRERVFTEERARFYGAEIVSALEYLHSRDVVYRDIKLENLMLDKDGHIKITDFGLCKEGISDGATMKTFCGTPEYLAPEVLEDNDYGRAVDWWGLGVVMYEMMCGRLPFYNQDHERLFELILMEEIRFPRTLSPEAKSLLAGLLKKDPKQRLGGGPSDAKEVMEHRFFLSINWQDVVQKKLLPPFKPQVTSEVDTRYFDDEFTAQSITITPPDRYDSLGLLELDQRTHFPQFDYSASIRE

## CN(C)C(=O)c1cc2cnc(Nc3ccc(NC(=O)CCCCCCCN=C=S)cc3)nc2n1C1CCCC1
[1]
  inhibition: 23%
[2]
  inhibition: 8%
[3]
  inhibition: 58%
[4]
  inhibition: 82%
[5]
  inhibition: 11%
[6]
  inhibition: 16%
[7]
  inhibition: 82%
[8]
  inhibition: 69%
[9]
  inhibition: 44%
[10]
  inhibition: -2%
[11]
  inhibition: 75%
[12]
  inhibition: -2%
[13]
  pIC50: 6.83
[14]
  inhibition: 3%
[15]
  inhibition: -4%
[16]
  pIC50: 5.76
[17]
  inhibition: 1%
[18]
  inhibition: 33%
[19]
  viability at 0.5 µM: 78.8%
[20]
  inhibition: -5%
[21]
  inhibition: 7%
